From ChEMBL document CHEMBL2086252, “Syntheses and evaluation of anticonvulsant activity of novel branched alkyl carbamates” (J Med Chem, 2012)
Active and inactive are the calls of the source. The rule behind the calls is not given here.

Key:
Rattus norvegicus [1] = test: Neurotoxicity in pilocarpine-induced status epilepticus Sprague-Dawley albino rat model assessed as minimal motor impairment at 30 mg/kg, ip after 0.25 hr by rotarod test; assay type: toxicity, organism-based; set-up: dose 30 mg/kg, route intraperitoneal; settings: in vivo
How it was run: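 Rat pilocarpine status epilepticus model: test carbamate given at 0 or 30 min after the first observed Racine stage 3 motor seizure, which marks SE onset. Neurotoxicity was scored within the same model.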

Mus musculus [2] = test: Anticonvulsant activity in albino CF1 mouse assessed as protection against maximal electroshock-induced seizures at 300 mg/kg, ip after 0.5 hrs; assay type: functional, organism-based; set-up: dose 300 mg/kg
How it was run: (§1)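 Mice dosed ip at 30, 100 or 300 mg/kg, then tested 0.5 h and 4 h after administration in the MES or scMet test. Protection was recorded as animals protected over animals tested. Neurotoxicity was recorded as motor impairment or sedation, as animals affected over animals tested.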

Mus musculus [3] = test: Anticonvulsant activity in ip dosed albino CF-1 mouse assessed as protection against 6 Hz psychomotor seizure; assay type: functional; settings: albino CF-1, ip
How it was run: (§2)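 Quantitative testing: rats dosed orally or ip in MES and scMet tests, and mice dosed ip, including the 6 Hz (32 mA) psychomotor seizure test. ED50 and TD50 were reported in mg/kg with ranges in parentheses. Protective index was calculated as TD50/ED50.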

Mus musculus [4] = test: Anticonvulsant activity in albino CF1 mouse assessed as protection against maximal electroshock-induced seizures at 30 mg/kg, ip after 0.5 hrs; assay type: functional, organism-based; set-up: dose 30 mg/kg; how it was run: as §1
Rattus norvegicus [5] = test: Anticonvulsant activity in Sprague-Dawley albino rat assessed as protection against maximal electroshock-induced seizures at 30 mg/kg, po after 2 hrs; assay type: functional, organism-based; set-up: dose 30 mg/kg
How it was run: (§3)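 Rats dosed orally. Anti-MES protection was scored as animals protected over animals tested at each time after dosing. Neurotoxicity was scored as motor impairment or sedation, as animals affected over animals tested.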

Mus musculus [6] = test: Anticonvulsant activity in albino CF1 mouse assessed as protection against maximal electroshock-induced seizures at 300 mg/kg, ip after 4 hrs; assay type: functional, organism-based; set-up: dose 300 mg/kg; how it was run: as §1
Mus musculus [7] = test: Protective index, ratio of TD50 for ip dosed albino CF1 mouse by rotarod test to ED50 for ip dosed albino CF1 mouse by subcutaneous metrazol seizures test; assay type: functional
How it was run: (§4)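 Protective index calculated as TD50/ED50, with TD50 and ED50 taken from the same species and dosing route.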

Mus musculus [8] = test: Protective index, ratio of TD50 for ip dosed albino CF1 mouse by rotarod test to ED50 for ip dosed albino CF1 mouse by 6 Hz psychomotor seizure test; assay type: functional; how it was run: as §4
Rattus norvegicus [9] = test: Neurotoxicity in pilocarpine-induced status epilepticus Sprague-Dawley albino rat model assessed as minimal motor impairment at 100 mg/kg, ip after 0.5 hrs by rotarod test; assay type: toxicity, organism-based; set-up: dose 100 mg/kg, route intraperitoneal; settings: in vivo
Rattus norvegicus [10] = test: Anticonvulsant activity in Sprague-Dawley albino rat assessed as protection against pilocarpine-induced status epilepticus at 65 mg/kg, ip; assay type: functional, organism-based; set-up: dose 65 mg/kg
How it was run: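 Pilocarpine status epilepticus model in rats. Number and severity of convulsive seizures were observed behaviourally.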

Rattus norvegicus [11] = test: Anticonvulsant activity in ip dosed Sprague-Dawley albino rat assessed as protection against subcutaneous metrazol-induced seizures; assay type: functional; how it was run: as §2
Mus musculus [12] = test: Anticonvulsant activity in albino CF1 mouse assessed as protection against maximal electroshock-induced seizures at 100 mg/kg, ip after 0.5 hrs; assay type: functional, organism-based; set-up: dose 100 mg/kg; how it was run: as §1
Rattus norvegicus [13] = test: Neurotoxicity in Sprague-Dawley albino rat assessed as minimal motor impairment at 30 mg/kg, po by rotarod test; assay type: toxicity, organism-based; set-up: dose 30 mg/kg, route oral; settings: in vivo; how it was run: as §3
Mus musculus [14] = test: Anticonvulsant activity in albino CF1 mouse assessed as protection against subcutaneous metrazol-induced seizures at 30 mg/kg, ip after 4 hrs; assay type: functional, organism-based; set-up: dose 30 mg/kg; how it was run: as §1
Rattus norvegicus [15] = test: Protective index, ratio of TD50 for po dosed Sprague-Dawley albino rat by rotarod test to ED50 for po dosed Sprague-Dawley albino rat by subcutaneous metrazol seizures test; assay type: functional; how it was run: as §4
Mus musculus [16] = test: Anticonvulsant activity in albino CF1 mouse assessed as protection against maximal electroshock-induced seizures at 30 mg/kg, ip after 4 hrs; assay type: functional, organism-based; set-up: dose 30 mg/kg; how it was run: as §1
Rattus norvegicus [17] = test: Anticonvulsant activity in Sprague-Dawley albino rat assessed as protection against maximal electroshock-induced seizures at 30 mg/kg, po after 1 hr; assay type: functional, organism-based; set-up: dose 30 mg/kg; how it was run: as §3

CCC(COC(N)=O)C(C)C (racemic)
Activity (Rattus norvegicus [1]): Non-toxic
Activity (Mus musculus [2]): Active
ED50 (Mus musculus [3]): 33 mg/kg
Activity (Mus musculus [4]): inactive
Activity (Rattus norvegicus [5]): inactive
Activity (Mus musculus [6]): inactive
Ratio TD50/ED50 (Mus musculus [7]): 2.9
Ratio TD50/ED50 (Mus musculus [8]): 4.4
Activity (Rattus norvegicus [9]): Toxic
Activity (Rattus norvegicus [10]): Active
ED50 (Rattus norvegicus [11]): 19 mg/kg
Activity (Mus musculus [12]): inactive
Activity (Rattus norvegicus [13]): Non-toxic
Activity (Mus musculus [14]): inactive
Ratio TD50/ED50 (Rattus norvegicus [15]): 14
Activity (Mus musculus [16]): inactive
Activity (Rattus norvegicus [17]): inactive
